Measured values reported in ChEMBL document CHEMBL4152256, “Structure-activity relationship of new antimalarial 1-aryl-3-susbtituted propanol derivatives: Synthesis, preliminary toxicity profiling, parasite life cycle stage studies, target exploration, and targeted delivery” (Eur J Med Chem, 2018).

Assays:
Plasmodium falciparum [1] = experiment: Antiplasmodial activity against multidrug-resistant Plasmodium falciparum FCR-3 by [3H]-hypoxanthine incorporation assay; type: functional, organism-based, FCR-3/Gambia; details: Plasmodium falciparum, FCR-3/Gambia
How it was run: (§1)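 Blood-stage P. falciparum 3D7 and FCR-3 were tested by a modified [3H]-hypoxanthine incorporation assay. Chloroquine was the reference in all runs.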

Plasmodium falciparum [2] = experiment: Antiplasmodial activity against chloroquine-sensitive Plasmodium falciparum 3D7 by [3H]-hypoxanthine incorporation assay; type: functional, organism-based; details: Plasmodium falciparum, 3D7; how it was run: as §1
[3] = Cytotoxicity against human HepG2A16 cells by MTT assay; type: cell-based; details: HepG2A16 cells
How it was run: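 MTT viability assay on HepG2-A16 cells, giving CC50 values.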

[4] = Selectivity index, ratio of CC50 for human HepG2A16 cells by MTT assay to IC50 for multidrug-resistant Plasmodium falciparum FCR-3; type: toxicity; details: HepG2A16 cells, read-out: Ratio CC50/IC50
How it was run: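 HepG2-A16 human hepatoma cells were tested by MTT viability assay to give CC50. Blood-stage activity was measured against the multidrug-resistant P. falciparum FCR-3 strain by [3H]-hypoxanthine incorporation to give IC50. SI = CC50 HepG2 / FCR-3 IC50.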

[5] = Genotoxicity in Salmonella typhimurium TA1535 harboring pSK1002 assessed as umu gene induction at 0.125 mg/ml in absence of Sprague-Dawley rat liver S9 fraction after by SOS/umu assay relative to control; type: toxicity, organism-based; details: salmonella enterica subsp. enterica serovar typhimurium, read-out: FC
[6] = Genotoxicity in Salmonella typhimurium TA1535 harboring pSK1002 assessed as survival at 0.125 mg/ml in presence of Sprague-Dawley rat liver S9 fraction after by SOS/umu assay relative to control; type: toxicity, organism-based; details: salmonella enterica subsp. enterica serovar typhimurium, read-out: Survival
[7] = Genotoxicity in Salmonella typhimurium TA1535 harboring pSK1002 assessed as umu gene induction at 0.125 mg/ml in presence of Sprague-Dawley rat liver S9 fraction after by SOS/umu assay relative to control; type: toxicity, organism-based; details: salmonella enterica subsp. enterica serovar typhimurium, read-out: FC
[8] = Genotoxicity in Salmonella typhimurium TA1535 harboring pSK1002 assessed as survival at 0.063 mg/ml in absence of Sprague-Dawley rat liver S9 fraction after by SOS/umu assay relative to control; type: toxicity, organism-based; details: salmonella enterica subsp. enterica serovar typhimurium, read-out: Survival
[9] = Genotoxicity in Salmonella typhimurium TA1535 harboring pSK1002 assessed as umu gene induction at 0.063 mg/ml in absence of Sprague-Dawley rat liver S9 fraction after by SOS/umu assay relative to control; type: toxicity, organism-based; details: salmonella enterica subsp. enterica serovar typhimurium, read-out: FC
[10] = Genotoxicity in Salmonella typhimurium TA1535 harboring pSK1002 assessed as umu gene induction at 0.063 mg/ml in presence of Sprague-Dawley rat liver S9 fraction after by SOS/umu assay relative to control; type: toxicity, organism-based; details: salmonella enterica subsp. enterica serovar typhimurium, read-out: FC
[11] = Genotoxicity in Salmonella typhimurium TA1535 harboring pSK1002 assessed as umu gene induction at 0.031 mg/ml in absence of Sprague-Dawley rat liver S9 fraction after by SOS/umu assay relative to control; type: toxicity, organism-based; details: salmonella enterica subsp. enterica serovar typhimurium, read-out: FC
[12] = Genotoxicity in Salmonella typhimurium TA1535 harboring pSK1002 assessed as umu gene induction at 0.031 mg/ml in presence of Sprague-Dawley rat liver S9 fraction after by SOS/umu assay relative to control; type: toxicity, organism-based; details: salmonella enterica subsp. enterica serovar typhimurium, read-out: FC
[13] = Genotoxicity in Salmonella typhimurium TA1535 harboring pSK1002 assessed as survival at 0.016 mg/ml in absence of Sprague-Dawley rat liver S9 fraction after by SOS/umu assay relative to control; type: toxicity, organism-based; details: salmonella enterica subsp. enterica serovar typhimurium, read-out: Survival
[14] = Genotoxicity in Salmonella typhimurium TA1535 harboring pSK1002 assessed as umu gene induction at 0.016 mg/ml in absence of Sprague-Dawley rat liver S9 fraction after by SOS/umu assay relative to control; type: toxicity, organism-based; details: salmonella enterica subsp. enterica serovar typhimurium, read-out: FC
[15] = Genotoxicity in Salmonella typhimurium TA1535 harboring pSK1002 assessed as survival at 0.016 mg/ml in presence of Sprague-Dawley rat liver S9 fraction after by SOS/umu assay relative to control; type: toxicity, organism-based; details: salmonella enterica subsp. enterica serovar typhimurium, read-out: Survival
[16] = Genotoxicity in Salmonella typhimurium TA1535 harboring pSK1002 assessed as umu gene induction at 0.016 mg/ml in presence of Sprague-Dawley rat liver S9 fraction after by SOS/umu assay relative to control; type: toxicity, organism-based; details: salmonella enterica subsp. enterica serovar typhimurium, read-out: FC
[17] = Genotoxicity in Salmonella typhimurium TA1535 harboring pSK1002 assessed as umu gene induction at 0.008 mg/ml in absence of Sprague-Dawley rat liver S9 fraction after by SOS/umu assay relative to control; type: toxicity, organism-based; details: salmonella enterica subsp. enterica serovar typhimurium, read-out: FC
[18] = Genotoxicity in Salmonella typhimurium TA1535 harboring pSK1002 assessed as survival at 0.008 mg/ml in presence of Sprague-Dawley rat liver S9 fraction after by SOS/umu assay relative to control; type: toxicity, organism-based; details: salmonella enterica subsp. enterica serovar typhimurium, read-out: Survival
[19] = Genotoxicity in Salmonella typhimurium TA1535 harboring pSK1002 assessed as umu gene induction at 0.008 mg/ml in presence of Sprague-Dawley rat liver S9 fraction after by SOS/umu assay relative to control; type: toxicity, organism-based; details: salmonella enterica subsp. enterica serovar typhimurium, read-out: FC
[20] = Genotoxicity in Salmonella typhimurium TA1535 harboring pSK1002 assessed as umu gene induction at 0.004 mg/ml in absence of Sprague-Dawley rat liver S9 fraction after by SOS/umu assay relative to control; type: toxicity, organism-based; details: salmonella enterica subsp. enterica serovar typhimurium, read-out: FC
[21] = Genotoxicity in Salmonella typhimurium TA1535 harboring pSK1002 assessed as survival at 0.004 mg/ml in presence of Sprague-Dawley rat liver S9 fraction after by SOS/umu assay relative to control; type: toxicity, organism-based; details: salmonella enterica subsp. enterica serovar typhimurium, read-out: Survival
[22] = Genotoxicity in Salmonella typhimurium TA1535 harboring pSK1002 assessed as umu gene induction at 0.004 mg/ml in presence of Sprague-Dawley rat liver S9 fraction after by SOS/umu assay relative to control; type: toxicity, organism-based; details: salmonella enterica subsp. enterica serovar typhimurium, read-out: FC
[23] = Genotoxicity in Salmonella typhimurium TA1535 harboring pSK1002 assessed as survival at 0.002 mg/ml in absence of Sprague-Dawley rat liver S9 fraction after by SOS/umu assay relative to control; type: toxicity, organism-based; details: salmonella enterica subsp. enterica serovar typhimurium, read-out: Survival
[24] = Genotoxicity in Salmonella typhimurium TA1535 harboring pSK1002 assessed as umu gene induction at 0.002 mg/ml in absence of Sprague-Dawley rat liver S9 fraction after by SOS/umu assay relative to control; type: toxicity, organism-based; details: salmonella enterica subsp. enterica serovar typhimurium, read-out: FC
[25] = Genotoxicity in Salmonella typhimurium TA1535 harboring pSK1002 assessed as survival at 0.002 mg/ml in presence of Sprague-Dawley rat liver S9 fraction after by SOS/umu assay relative to control; type: toxicity, organism-based; details: salmonella enterica subsp. enterica serovar typhimurium, read-out: Survival
[26] = Genotoxicity in Salmonella typhimurium TA1535 harboring pSK1002 assessed as umu gene induction at 0.002 mg/ml in presence of Sprague-Dawley rat liver S9 fraction after by SOS/umu assay relative to control; type: toxicity, organism-based; details: salmonella enterica subsp. enterica serovar typhimurium, read-out: FC
[27] = Genotoxicity in Salmonella typhimurium TA1535 harboring pSK1002 assessed as umu gene induction at 0.001 mg/ml in absence of Sprague-Dawley rat liver S9 fraction after by SOS/umu assay relative to control; type: toxicity, organism-based; details: salmonella enterica subsp. enterica serovar typhimurium, read-out: FC
[28] = Genotoxicity in Salmonella typhimurium TA1535 harboring pSK1002 assessed as survival at 0.001 mg/ml in presence of Sprague-Dawley rat liver S9 fraction after by SOS/umu assay relative to control; type: toxicity, organism-based; details: salmonella enterica subsp. enterica serovar typhimurium, read-out: Survival
[29] = Genotoxicity in Salmonella typhimurium TA1535 harboring pSK1002 assessed as umu gene induction at 0.001 mg/ml in presence of Sprague-Dawley rat liver S9 fraction after by SOS/umu assay relative to control; type: toxicity, organism-based; details: salmonella enterica subsp. enterica serovar typhimurium, read-out: FC

SMILES | IC50 (Plasmodium falciparum [1]) [nM] | IC50 (Plasmodium falciparum [2]) [nM] | CC50 [3] [nM] | selectivity ratio [4] | fold induction at 0.125 mg/ml [5] | viability at 0.125 mg/ml [6] [%] | fold induction at 0.125 mg/ml [7] | viability at 0.063 mg/ml [8] [%] | fold induction at 0.063 mg/ml [9] | fold induction at 0.063 mg/ml [10] | fold induction at 0.031 mg/ml [11] | fold induction at 0.031 mg/ml [12] | viability at 0.016 mg/ml [13] [%] | fold induction at 0.016 mg/ml [14] | viability at 0.016 mg/ml [15] [%] | fold induction at 0.016 mg/ml [16] | fold induction at 0.008 mg/ml [17] | viability at 0.008 mg/ml [18] [%] | fold induction at 0.008 mg/ml [19] | fold induction at 0.004 mg/ml [20] | further results
OC(CCN1CCN(c2ccccc2C(F)(F)F)CC1)c1ccc(F)cc1 (stereo unspecified) | 1690 | 1010 | 1350 | 1 | 1.2 | 21.3 | 1.9 | 28.6 | 1.3 | 0.8 | 0.8 | 1 | 99.8 | 0.8 | 87.9 | 0.9 | 0.8 | 96.1 | 1 | 0.9 | viability at 0.004 mg/ml [21]: 92.9%; fold induction at 0.004 mg/ml [22]: 1.1; viability at 0.002 mg/ml [23]: 110%; fold induction at 0.002 mg/ml [24]: 0.8; viability at 0.002 mg/ml [25]: 90.4%; fold induction at 0.002 mg/ml [26]: 1; fold induction at 0.001 mg/ml [27]: 0.9; viability at 0.001 mg/ml [28]: 84.6%; fold induction at 0.001 mg/ml [29]: 1.1
Oc1ccc(C(O)CCN2CC=C(c3ccc(F)cc3)CC2)cc1 (stereo unspecified) | 2880 | 22200 | 253000 | 88 | 0.5 | 103 | 0.4 | 123 | 0.5 | 0.4 | 1.1 | 1.8 | 94.8 | 1.2 | 120 | 1.2 | 1.1 | 108 | 0.6 | 1 | viability at 0.004 mg/ml [21]: 112%; fold induction at 0.004 mg/ml [22]: 0.5; viability at 0.002 mg/ml [23]: 98.6%; fold induction at 0.002 mg/ml [24]: 1; viability at 0.002 mg/ml [25]: 112%; fold induction at 0.002 mg/ml [26]: 1.4; fold induction at 0.001 mg/ml [27]: 1.2; viability at 0.001 mg/ml [28]: 102%; fold induction at 0.001 mg/ml [29]: 0.5
COc1ccccc1C1=CCN(CCC(O)c2ccc(F)c3ccccc23)CC1 (stereo unspecified) | 1300 | 100 | 17700 | 14 | 0.4 | 79.1 | 0.7 | 90.7 | 0.5 | 0.6 | 1.3 | 0.5 | 50.6 | 1.2 | 84 | 0.8 | 0.8 | 96.9 | 0.7 | 0.9 | viability at 0.004 mg/ml [21]: 91.1%; fold induction at 0.004 mg/ml [22]: 0.8; viability at 0.002 mg/ml [23]: 86.6%; fold induction at 0.002 mg/ml [24]: 0.9; viability at 0.002 mg/ml [25]: 101%; fold induction at 0.002 mg/ml [26]: 0.9; fold induction at 0.001 mg/ml [27]: 0.9; viability at 0.001 mg/ml [28]: 106%; fold induction at 0.001 mg/ml [29]: 0.8
COc1ccccc1C1=CCN(CCC(O)c2ccc(F)cc2)CC1 (stereo unspecified) | 1320 | 2820 | 67000 | 51 | 1 | 88.5 | 1 | 101 | 0.9 | 0.9 | 1 | 1 | 106 | 1 | 78.9 | 1.2 | 1 | 88.3 | 1 | 1.1 | viability at 0.004 mg/ml [21]: 82.3%; fold induction at 0.004 mg/ml [22]: 1.1; viability at 0.002 mg/ml [23]: 103%; fold induction at 0.002 mg/ml [24]: 1.1; viability at 0.002 mg/ml [25]: 87.2%; fold induction at 0.002 mg/ml [26]: 1.1; fold induction at 0.001 mg/ml [27]: 1; viability at 0.001 mg/ml [28]: 103%; fold induction at 0.001 mg/ml [29]: 1.2
